Laboratory results reported in ChEMBL document CHEMBL3526041, “Absorption, metabolism and excretion of [(14)C]mirabegron (YM178), a potent and selective β(3)-adrenoceptor agonist, after oral administration to healthy male volunteers” (Drug Metab Dispos, 2012).

Legend:
Plasma [1] = test: Terminal elimination phase half life as total radioactivity in healthy human plasma at 160 mg, po as single dose; assay type: ADME, organism-based; design: dosed compound name [14C]Mirabegron; conditions: in vivo
Procedure, shortened: (§1)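 Four healthy men fasted overnight, then took one oral dose of 160 mg mirabegron containing 1.85 MBq [14C]mirabegron, dissolved in 20 mM sodium citrate pH 4.5. Blood was drawn into lithium heparin tubes from 0 to 168 h. Total radioactivity in whole blood and plasma was counted by liquid scintillation. Unchanged drug in plasma was measured by validated LC-MS/MS (1–500 ng/ml). Parameters were derived noncompartmentally; values are mean ± S.D., n=4.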

[2] = Terminal elimination phase half life as total radioactivity in healthy human urine at 160 mg, po as single dose; assay type: ADME, organism-based; design: dosed compound name [14C]Mirabegron; conditions: in vivo
Procedure, shortened: (§2)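 Same single oral 160 mg [14C]mirabegron solution in four fasted healthy men. Urine was collected over 0–6, 6–12 and 12–24 h, then in 24-h intervals to 408 h. Radioactivity was measured by scintillation counting. Unchanged drug was measured by LC-MS/MS (2–1000 ng/ml). Half-life came from log-linear regression of the terminal phase, and renal clearance was also calculated.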

Blood [3] = test: Tmax as total radioactivity in healthy human whole blood at 160 mg, po as single dose; assay type: ADME, organism-based; design: dosed compound name [14C]Mirabegron; conditions: in vivo; procedure, shortened: as §1
Blood [4] = test: Cmax as total radioactivity in healthy human whole blood at 160 mg, po as single dose; assay type: ADME, organism-based; design: dose 160 mg, route oral, dosed compound name [14C]Mirabegron; conditions: in vivo; procedure, shortened: as §1
Blood [5] = test: AUC (infinity) as total radioactivity in healthy human whole blood at 160 mg, po as single dose; assay type: ADME, organism-based; design: dose 160 mg, time infinity, route oral, dosed compound name [14C]Mirabegron; conditions: in vivo; procedure, shortened: as §1
Blood [6] = test: Terminal elimination phase half life as total radioactivity in healthy human whole blood at 160 mg, po as single dose; assay type: ADME, organism-based; design: dosed compound name [14C]Mirabegron; conditions: in vivo; procedure, shortened: as §1
[7] = Drug recovery in healthy human urine at 160 mg, po as single dose measured up to 408 hrs; assay type: ADME, organism-based; design: dosed compound name [14C]Mirabegron
Procedure, shortened: (§3)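 One oral dose of 160 mg [14C]mirabegron (1.85 MBq) given as a solution to four healthy men. Urine and feces were collected to 408 h; feces were homogenized and combusted. Expired air was trapped in hyamine hydroxide at set times to 96 h. All samples were counted by liquid scintillation. Cumulative excretion is given as % of administered radioactivity, mean ± S.D., n=4.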

[8] = Drug recovery in healthy human feces at 160 mg, po as single dose measured up to 408 hrs; assay type: ADME, organism-based; design: dosed compound name [14C]Mirabegron; conditions: in vivo; procedure, shortened: as §3
[9] = Drug recovery in healthy human expired air at 160 mg, po as single dose measured up to 96 hrs; assay type: ADME, organism-based; design: dosed compound name [14C]Mirabegron; conditions: in vivo; procedure, shortened: as §3
Homo sapiens [10] = test: Total drug recovery in healthy human at 160 mg, po as single dose measured up to 408 hrs; assay type: ADME, organism-based; design: dosed compound name [14C]Mirabegron; conditions: in vivo; procedure, shortened: as §3
[11] = Drug recovery in healthy human urine at 160 mg, po as single dose measured up to 96 hrs; assay type: ADME, organism-based; design: dosed compound name [14C]Mirabegron; conditions: in vivo; procedure, shortened: as §3
Homo sapiens [12] = test: Toxicity in healthy human assessed as changes in clinical lab values at 160 mg, po as single dose; assay type: organism-based; design: dosed compound name [14C]Mirabegron; conditions: in vivo
Procedure, shortened: (§4)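 Safety in the four dosed men was followed throughout admission: 12-lead ECGs, vital signs, hematology, biochemistry, urinalysis, and physical examinations after a single oral 160 mg [14C]mirabegron solution.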

Homo sapiens [13] = test: Toxicity in healthy human assessed as vital signs at 160 mg, po as single dose; assay type: organism-based; design: dosed compound name [14C]Mirabegron; conditions: in vivo; procedure, shortened: as §4
Homo sapiens [14] = test: Toxicity in healthy human assessed as ECG parameter at 160 mg, po as single dose; assay type: organism-based; design: dosed compound name [14C]Mirabegron; conditions: in vivo; procedure, shortened: as §4
Homo sapiens [15] = test: Toxicity in healthy human assessed as changes in physical signs at 160 mg, po as single dose; assay type: organism-based; design: dosed compound name [14C]Mirabegron; conditions: in vivo; procedure, shortened: as §4
Plasma [16] = test: Tmax as total radioactivity in healthy human plasma at 160 mg, po as single dose; assay type: ADME, organism-based; design: dosed compound name [14C]Mirabegron; conditions: in vivo; procedure, shortened: as §1
Plasma [17] = test: Cmax as total radioactivity in healthy human plasma at 160 mg, po as single dose; assay type: ADME, organism-based; design: dose 160 mg, route oral, dosed compound name [14C]Mirabegron; conditions: in vivo; procedure, shortened: as §1
Plasma [18] = test: AUC (infinity) as total radioactivity in healthy human plasma at 160 mg, po as single dose; assay type: ADME, organism-based; design: dose 160 mg, route oral, time infinity, dosed compound name [14C]Mirabegron; conditions: in vivo; procedure, shortened: as §1
[19] = Drug recovery in healthy human feces at 160 mg, po as single dose measured up to 96 hrs; assay type: ADME, organism-based; design: dosed compound name [14C]Mirabegron; conditions: in vivo; procedure, shortened: as §3
[20] = Drug recovery in healthy human plasma at 160 mg, po as single dose measured at 12 hrs; conditions: in vivo
[21] = Drug recovery in healthy human urine treated with [14C]mirabegron at 160 mg, po as single dose measured up to 48 hrs; assay type: ADME, organism-based; design: dosed compound name [14C]Mirabegron; conditions: in vivo
Procedure, shortened: (§5)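 Urine was collected at 0–6, 6–12, 12–24 and 24–48 h after a single oral 160 mg [14C]mirabegron dose in four men, with dichlorvos added. Samples underwent solid-phase extraction and radio-HPLC (C18, 40°C), with eluate fractions counted by scintillation. Each peak, as a percentage of eluted radioactivity, was converted to % of dose without recovery correction; mean ± S.D.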

Plasma [22] = test: Drug recovery in healthy human plasma treated with [14C]mirabegron at 160 mg, po as single dose measured at 2 hrs; assay type: ADME, organism-based; design: dosed compound name [14C]Mirabegron; conditions: in vivo
Procedure, shortened: (§6)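 Plasma taken at 2, 4, 8 and 12 h from the four subjects was pooled at each time point, with dichlorvos added. Pools underwent solid-phase extraction, then HPLC with fractions counted by low-level liquid scintillation. Each peak is expressed as % of the radioactivity injected onto HPLC.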

Plasma [23] = test: Drug recovery in healthy human plasma treated with [14C]mirabegron at 160 mg, po as single dose measured at 4 hrs; assay type: ADME, organism-based; design: dosed compound name [14C]Mirabegron; conditions: in vivo; procedure, shortened: as §6
Plasma [24] = test: Drug recovery in healthy human plasma treated with [14C]mirabegron at 160 mg, po as single dose measured at 8 hrs; assay type: ADME, organism-based; design: dosed compound name [14C]Mirabegron; conditions: in vivo; procedure, shortened: as §6
Plasma [25] = test: Drug recovery in healthy human plasma treated with [14C]mirabegron at 160 mg, po as single dose measured at 12 hrs; assay type: ADME, organism-based; design: dosed compound name [14C]Mirabegron; conditions: in vivo; procedure, shortened: as §6
[26] = Tmax in healthy human plasma at 160 mg, po as single dose; assay type: ADME, organism-based; design: dosed compound name [14C]Mirabegron; procedure, shortened: as §1
[27] = Cmax in healthy human plasma at 160 mg, po as single dose; assay type: ADME, organism-based; design: dose 160 mg, route oral, dosed compound name [14C]Mirabegron; procedure, shortened: as §1
[28] = AUC (infinity) in healthy human plasma at 160 mg, po as single dose; assay type: ADME, organism-based; design: dose 160 mg, route oral, time infinity, dosed compound name [14C]Mirabegron; procedure, shortened: as §1
[29] = Terminal elimination phase half life in healthy human plasma at 160 mg, po as single dose; assay type: ADME, organism-based; design: dosed compound name [14C]Mirabegron; conditions: read-out: beta t1/2 (converted); procedure, shortened: as §1
[30] = Terminal elimination phase half life in healthy human urine at 160 mg, po as single dose; assay type: ADME, organism-based; design: dosed compound name [14C]Mirabegron; conditions: read-out: beta t1/2 (converted); procedure, shortened: as §2
[31] = Apparent oral clearance in healthy human plasma at 160 mg, po as single dose; assay type: ADME, organism-based; design: dosed compound name [14C]Mirabegron; procedure, shortened: as §1
[32] = Apparent volume of distribution during terminal phase in healthy human plasma at 160 mg, po as single dose; assay type: ADME, organism-based; design: dosed compound name [14C]Mirabegron; conditions: read-out: Vz/F; procedure, shortened: as §1
[33] = Renal clearance in healthy human plasma at 160 mg, po as single dose; assay type: ADME, organism-based, Kidney; design: dosed compound name [14C]Mirabegron; procedure, shortened: as §2
[34] = Drug recovery in healthy human urine at 160 mg, po as single dose measured up to 48 hrs; assay type: ADME, organism-based; design: dosed compound name [14C]Mirabegron; conditions: read-out: Compound recovery; procedure, shortened: as §5
Plasma [35] = test: Drug recovery in healthy human plasma at 160 mg, po as single dose measured at 2 hrs; assay type: ADME, organism-based; design: dosed compound name [14C]Mirabegron; conditions: in vivo; procedure, shortened: as §6
Plasma [36] = test: Drug recovery in healthy human plasma at 160 mg, po as single dose measured at 4 hrs; assay type: ADME, organism-based; design: dosed compound name [14C]Mirabegron; conditions: in vivo; procedure, shortened: as §6
Plasma [37] = test: Drug recovery in healthy human plasma at 160 mg, po as single dose measured at 8 hrs; assay type: ADME, organism-based; design: dosed compound name [14C]Mirabegron; conditions: in vivo; procedure, shortened: as §6
Plasma [38] = test: Drug recovery in healthy human plasma at 160 mg, po as single dose measured at 12 hrs; assay type: ADME, organism-based; design: dosed compound name [14C]Mirabegron; conditions: in vivo; procedure, shortened: as §6
[39] = Absolute oral bioavailability in rat at 10 mg/kg; assay type: ADME, organism-based; design: dosed compound name [14C]Mirabegron; conditions: in vivo
[40] = Absolute oral bioavailability in rat at 30 mg/kg; assay type: ADME, organism-based; design: dosed compound name [14C]Mirabegron; conditions: in vivo
[41] = Absolute oral bioavailability in dog at 0.25 mg/kg; assay type: ADME, organism-based, Canis lupus familiaris; design: dosed compound name [14C]Mirabegron; conditions: in vivo
[42] = Absolute oral bioavailability in dog at 0.5 mg/kg; assay type: ADME, organism-based, Canis lupus familiaris; design: dosed compound name [14C]Mirabegron; conditions: in vivo
[43] = Absolute oral bioavailability in dog at 1 mg/kg; assay type: ADME, organism-based, Canis lupus familiaris; design: dosed compound name [14C]Mirabegron; conditions: in vivo
[44] = Absolute oral bioavailability in rat at 3 mg/kg; assay type: ADME, organism-based; design: dosed compound name [14C]Mirabegron; conditions: in vivo

Nc1nc(CC(=O)N[14c]2[14cH][14cH][14c](CCNC[C@H](O)c3ccccc3)[14cH][14cH]2)cs1
beta t1/2 (Plasma [1]): 28.2 h
beta t1/2 [2]: 84.5 h
Tmax (Blood [3]): 2.13 h
Cmax (Blood [4]): 777 ng/mL
AUC (Blood [5]): 13896 ng·h/mL
beta t1/2 (Blood [6]): 30.5 h
Radiolabel recovery ([7]; in vivo): 55%
Radiolabel recovery [8]: 34.2%
Radiolabel recovery [9]: Below limit of detection
Radiolabel recovery (Homo sapiens [10]): 89.2%
Radiolabel recovery [11]: 48.7%
Activity (Homo sapiens [12]): Non-toxic
Activity (Homo sapiens [13]): Non-toxic
Activity (Homo sapiens [14]): Non-toxic
Activity (Homo sapiens [15]): Non-toxic
Tmax (Plasma [16]): 2.25 h
Cmax (Plasma [17]): 879 ng/mL
AUC (Plasma [18]): 10443 ng·h/mL
Radiolabel recovery [19]: 29.3%
Radiolabel recovery [20]: metabolite_not_detected

CC(=O)Nc1ccc(CC(=O)O)cc1 [ACTARIT]
Compound recovery [21]: 0.6%
Compound recovery (Plasma [22]): Below limit of detection
Compound recovery (Plasma [23]): Below limit of detection
Compound recovery (Plasma [24]): Below limit of detection
Compound recovery (Plasma [25]): Below limit of detection

Nc1ccc(CCNCC(O)c2ccccc2)cc1O[C@@H]1O[C@H](C(=O)O)[C@@H](O)[C@H](O)[C@H]1O (stereo not given in full)
Compound recovery [21]: 2%
Compound recovery (Plasma [22]): Below limit of detection
Compound recovery (Plasma [23]): Below limit of detection
Compound recovery (Plasma [24]): Below limit of detection
Compound recovery (Plasma [25]): Below limit of detection

Nc1nc(CC(=O)Nc2ccc(CCNC[C@H](O)c3ccccc3)cc2)cs1 [MIRABEGRON]
Tmax [26]: 1 h
Cmax [27]: 371 ng/mL
AUC(0-inf) [28]: 2280 ng·h/mL
half-life [29]: 47.9 h
half-life [30]: 72.9 h
CL/F [31]: 1180 mL/min
Vd/F [32]: 4820 L
CL renal [33]: 295 mL/min
dose excreted at 408 h ([7]; read-out: Compound recovery): 25%
dose excreted at 48 h [34]: 18.4%
Compound recovery (Plasma [35]): 46.4%
Compound recovery (Plasma [36]): 30.9%
Compound recovery (Plasma [37]): 28.6%
Compound recovery (Plasma [38]): 31%
bioavailability [39]: 48.4%
bioavailability [40]: 75.7%
bioavailability [41]: 41.8%
bioavailability [42]: 64.6%
bioavailability [43]: 77.1%
bioavailability [44]: 23%
